Results published in EPA's CvTdb concentration-time database.

Key:
human [1] = test: concentration in blood after dosing; negative times count back from the end of exposure; conditions: dosed: trichloroethylene, 100 ppm, inhalation, person
Method in brief: (§1)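 A PubMed search, classifier screening and manual review identified published in vivo toxicokinetic studies, which together with two structured collections supplied concentration-versus-time and amount-versus-time points. Points were mostly digitised from plot screenshots with WebPlotDigitizer, otherwise copied from tables. Dose, route, subject details and medium were hand-curated from each paper, and sampling and analytical methods are those of the sources, often unreported.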

human [2] = test: concentration in expired air after dosing; conditions: dosed: trichloroethylene, 100 ppm, inhalation, duration: 4 hr, person
Method in brief: as §1

Molecule ClC=C(Cl)Cl [trichloroethylene] has a concentration in blood (human [1]; 0 h, duration: 6 hr) of 1310 ng/mL, a concentration in blood (human [1]; 22 s, duration: 4 hr) of 1870 ng/mL and a concentration in blood (human [1]; 0.2145 h, duration: 4 hr) of 2070 ng/mL. The concentration in blood (human [1]; 0.2337 h, duration: 4 hr) was 1290 ng/mL, the concentration in blood (human [1]; 0.4864 h, duration: 4 hr) was 1450 ng/mL and the concentration in blood (human [1]; 29.5 min, duration: 4 hr) was 851 ng/mL. For the same molecule, the concentration in blood (human [1]; 0.9849 h, duration: 4 hr) was 714 ng/mL, the concentration in blood (human [1]; 0.9924 h, duration: 4 hr) was 513 ng/mL and the concentration in blood (human [1]; 1.967 h, duration: 4 hr) was 333 ng/mL. It also gave a concentration in blood (human [1]; 1.979 h, duration: 4 hr) of 268 ng/mL, a concentration in blood (human [1]; 3.961 h, duration: 4 hr) of 170 ng/mL and a concentration in blood (human [1]; 18 h, duration: 6 hr) of 1100 ng/mL. The concentration in blood (human [1]; 24 h, duration: 6 hr) was 562 ng/mL, the concentration in blood (human [1]; 42 h, duration: 6 hr) was 1490 ng/mL and the concentration in blood (human [1]; 48 h, duration: 6 hr) was 1230 ng/mL. It also gave a concentration in blood (human [1]; 66 h, duration: 6 hr) of 2060 ng/mL, a concentration in blood (human [1]; 72 h, duration: 6 hr) of 1320 ng/mL and a concentration in blood (human [1]; 90 h, duration: 6 hr) of 1660 ng/mL. It also gave a concentration in blood (human [1]; 96 h, duration: 6 hr) of 1370 ng/mL, a concentration in blood (human [1]; 160 h, duration: 6 hr) of 921 ng/mL and a concentration in blood (human [1]; -1.009 h, duration: 4 hr, during exposure) of 2830 ng/mL. The concentration in blood (human [1]; -1.011 h, duration: 4 hr, during exposure) was 1690 ng/mL, the concentration in blood (human [1]; -1.997 h, duration: 4 hr, during exposure) was 1520 ng/mL and the concentration in blood (human [1]; -2.006 h, duration: 4 hr, during exposure) was 2530 ng/mL. It also gave a concentration in blood (human [1]; -3.003 h, duration: 4 hr, during exposure) of 2120 ng/mL, a concentration in blood (human [1]; -3.014 h, duration: 4 hr, during exposure) of 1250 ng/mL and a concentration in blood (human [1]; -3.499 h, duration: 4 hr, during exposure) of 881 ng/mL. The concentration in blood (human [1]; -3.502 h, duration: 4 hr, during exposure) was 1670 ng/mL, the concentration in blood (human [1]; -6 h, duration: 6 hr, during exposure) was 11.9 ng/mL and the “concentration in expired air” value (human [2]; 0.2144 h) was 4.28 ppm. For the same molecule, the “concentration in expired air” value (human [2]; 0.5331 h) was 2.8 ppm, the “concentration in expired air” value (human [2]; 1.023 h) was 1.97 ppm and the “concentration in expired air” value (human [2]; 2.042 h) was 1.38 ppm. The “concentration in expired air” value (human [2]; 4.039 h) was 0.761 ppm, the “concentration in expired air” value (human [2]; 5.983 h) was 0.736 ppm and the “concentration in expired air” value (human [2]; 7.98 h) was 0.579 ppm. For the same molecule, the “concentration in expired air” value (human [2]; 10.1 h) was 0.488 ppm.
